# Reference: article PMC3076632 (Journal of medicinal chemistry, 2011)
# Experiments:
# Type in all cases: cell-based
# human Nod1 = target: T1, human Nod1 (Homo sapiens, UniProt Q9Y239); test: NF-κB induction in HEK-Blue cells; conditions: for Nod1-agonistic activity (in words): primary screen, NF-κB induction
# T1 sequence (Q9Y239 1-953): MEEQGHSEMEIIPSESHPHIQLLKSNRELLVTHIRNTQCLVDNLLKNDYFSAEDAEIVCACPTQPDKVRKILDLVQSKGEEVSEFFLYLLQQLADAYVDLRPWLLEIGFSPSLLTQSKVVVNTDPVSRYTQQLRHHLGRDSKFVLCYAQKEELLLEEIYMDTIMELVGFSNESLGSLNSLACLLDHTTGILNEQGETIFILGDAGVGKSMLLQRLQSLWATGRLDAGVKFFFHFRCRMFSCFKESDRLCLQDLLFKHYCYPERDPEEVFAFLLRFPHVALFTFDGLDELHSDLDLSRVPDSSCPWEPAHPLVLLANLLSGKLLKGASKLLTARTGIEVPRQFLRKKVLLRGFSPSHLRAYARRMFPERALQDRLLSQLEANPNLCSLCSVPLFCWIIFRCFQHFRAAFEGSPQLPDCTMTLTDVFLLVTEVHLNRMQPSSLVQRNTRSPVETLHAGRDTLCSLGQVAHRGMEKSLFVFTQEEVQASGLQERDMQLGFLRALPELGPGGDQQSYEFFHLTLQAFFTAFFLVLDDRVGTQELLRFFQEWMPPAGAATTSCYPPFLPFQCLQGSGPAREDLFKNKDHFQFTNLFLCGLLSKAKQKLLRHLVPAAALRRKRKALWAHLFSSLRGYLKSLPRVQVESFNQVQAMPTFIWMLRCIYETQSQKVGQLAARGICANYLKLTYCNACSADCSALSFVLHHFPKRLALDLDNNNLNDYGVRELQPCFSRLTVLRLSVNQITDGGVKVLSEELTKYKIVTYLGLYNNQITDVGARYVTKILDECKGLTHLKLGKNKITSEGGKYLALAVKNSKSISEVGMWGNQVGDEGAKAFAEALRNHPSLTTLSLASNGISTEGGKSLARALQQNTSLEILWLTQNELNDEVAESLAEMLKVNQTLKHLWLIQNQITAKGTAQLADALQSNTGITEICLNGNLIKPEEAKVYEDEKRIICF
# Method in brief: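 HEK-Blue cells stably express secreted alkaline phosphatase (sAP) under NF-κB/AP-1 promoters. Cells were grown to confluency, then exposed to graded concentrations of test compound. Extracellular sAP in the supernatant, taken as proportional to Nod1-mediated NF-κB induction, was measured spectrophotometrically at 620 nm with an alkaline phosphatase-specific chromogen in the detection medium.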
# [1] = test system: CD11b in the granulocytic population in whole human blood; test: CD11b flow cytometric assay in whole human blood; conditions: ex vivo whole human blood, granulocytes, 1 hour at 37°C, flow cytometry
# Method in brief: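 Fresh anticoagulated whole human blood was incubated with graded dilutions of test compound for 1 h at 37°C, with saline negative controls. Samples were chilled on ice for 15 min, then stained with anti-CD11b/Mac-1 antibody for 30 min on ice so that only surface CD11b was labelled. Erythrocytes were lysed and leukocytes fixed in one step in pre-warmed lyse/fix buffer, then washed twice (200 g, 5 min). Single-colour PE flow cytometry, 20,000 gated events.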
# [2] = test system: p38 MAPK in the granulocytic population in whole human blood; test: Phosflow flow cytometric assay for p38MAPK in whole human blood; conditions: ex vivo whole human blood, granulocytes, 15 minutes at 37°C, flow cytometry
# Method in brief: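 Heparinised fresh whole human blood was exposed to graded concentrations of test compound in saline for 15 min at 37°C. One-step erythrocyte lysis and leukocyte fixation, wash (500 g, 8 min), permeabilisation in ice-cold methanol for 30 min, two PBS washes. Staining for 60 min with PE-anti-phospho-p38 (pT180/pY182) mAb or matched PE mouse IgG1κ isotype control. Single-colour PE flow cytometry, 20,000 gated events.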
# Human PBMCs = test: Transcriptomal profiling; conditions: 20 μg/mL
# Method in brief: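 PBMCs from fresh heparinised human blood were stimulated with test compound at 20 μg/mL for 2 h; total RNA was extracted from treated and negative-control samples. 4 μg RNA per sample was hybridised to U133 plus 2.0 arrays. Chips passed QC (5′/3′ ratio < 3.0), were scaled to target intensity 500 and normalised, with absent-call genes filtered. Differential expression was defined as ≥2-fold change versus negative control.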
Compound,Nod1-agonistic activity (in words) (human Nod1),CD11b upregulation (in words) [1],p38 MAPK upregulation (in words) [2],other results
"CCCCCCCCCCCC(=O)N[C@H](CCC(=O)NC(CCCC(N)C(=O)O)C(=O)O)C(=O)O (stereo partly drawn) [Compound 16, 2-Amino-6-((R)-4-carboxy-4-dodecanamidobutanamido) heptanedioic acid]",–,upregulated in a dose-dependent manner,upregulated in a dose-dependent manner,EC50 (human Nod1): ~0.03 nM
"CCCCCCCCCCCC(=O)N[C@H](CCC(=O)NC(CCCCC(=O)O)C(=O)O)C(=O)O (stereo partly drawn) [Compound 67, 2-((R)-4-carboxy-4-dodecanamidobutanamido)heptanedioic acid]",abrogation of activity,–,–,–
"CCCCCCCCCCCCN(CCCCCCCCCCCC)[C@H](CCC(=O)NC(CCCC(N)C(=O)O)C(=O)O)C(=O)O (stereo partly drawn) [Compound 27, 2-Amino-6-((R)-4-carboxy-4-(didodecylamino)butanamido) heptanedioic acid]",–,more potent than 16,more potent than 16,"pathway analysis of induced gene transcripts (in words) (Human PBMCs; IPA pathway analysis): activation of pathways involving signaling mediated by Triggering Receptor Expressed on Myeloid Cells 1; Fold change IL1B (interleukin 1, beta), up (Human PBMCs; probe set 39402_at, two hours, up): 4.45 fold; Fold change IL1RN (interleukin 1 receptor antagonist), up (Human PBMCs; probe set 212659_s_at, two hours, up): 8.19 fold; Fold change IL1RN (interleukin 1 receptor antagonist), up (Human PBMCs; probe set 216243_s_at, two hours, up): 7.54 fold; Fold change IL1RN (interleukin 1 receptor antagonist), up (Human PBMCs; probe set 216244_at, two hours, up): 8.27 fold"
"CCCCCCCCCCCC(=O)N[C@H](CCC(=O)NCCCCCN)C(=O)O [Compound 69, (R)-5-((5-Aminopentyl)amino)-2-dodecanamido-5-oxopentanoic acid]",abrogation of activity,–,–,–

# More lines, main results first:
Nod1-agonistic activity (in words) (human Nod1),Compound,CD11b upregulation (in words) [1],p38 MAPK upregulation (in words) [2],other results
inactive,"N[C@H](CCC(=O)N[C@H](CCC[C@H](N)C(=O)O)C(=O)O)C(=O)O [γ-glutamyl-meso-diaminopimelic acid, reference compound]",inactive,inactive,–
bereft of any activity,"CCCCCCCCCCCC(=O)N[C@H](CCC(=O)N[C@H](CCCCN)C(=O)O)C(=O)O [Compound 73, (R)-6-Amino-2-((R)-4-carboxy-4-dodecanamidobutanamido) hexanoic acid]",–,–,–
